Test results reported in ChEMBL document CHEMBL1151837, “Structural reassignment, absolute configuration, and conformation of hypurticin, a highly flexible polyacyloxy-6-heptenyl-5,6-dihydro-2H-pyran-2-one” (J Nat Prod, 2009).
Values after ≈ are worked out from the molar mass of the structure shown.

Tests used:
HEp-2 = assay: Cytotoxicity against human Hep2 cells after 72 hrs by sulforhodamine B assay; format: functional, cell-based; settings: HEp-2, 72 h
Summary of the method: (§1)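 Cells kept in RPMI 1640 with 10% FBS at 37 °C, 5% CO2, humidified. Log-phase cells treated in triplicate at 0.16–20.0 µg/mL for 72 h. Cell density read by sulforhodamine B. Value is the dose giving 50% inhibition of control growth (ED50). Ellipticine served as positive control.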

KB = assay: Cytotoxicity against human KB cells after 72 hrs by sulforhodamine B assay; format: functional, cell-based; summary of the method: as §1
HeLa [1] = assay: Cytotoxicity against human HeLa cells after 72 hrs by sulforhodamine B assay; format: functional, cell-based; summary of the method: as §1
HeLa [2] = assay: Cell cycle arrest in human HeLa cells assessed as accumulation at G1 phase at 10 times IC50 after 48 hrs by flow cytometry; format: functional
Summary of the method: (§2)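 HeLa cells in log phase exposed 48 h to compound in DMSO at ten times its cytotoxicity IC50. Fixed in cold 70% (v/v) EtOH, then stained 12 h at 4 °C with Triton X-100, trisodium citrate and RNase A, and filtered through nylon mesh. DNA content measured by flow cytometry gives the percentage of cells in G1, S and G2.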

HeLa [3] = assay: Cell cycle arrest in human HeLa cells assessed as accumulation at S phase at 10 times IC50 after 48 hrs by flow cytometry; format: functional; summary of the method: as §2
HeLa [4] = assay: Cell cycle arrest in human HeLa cells assessed as accumulation at G2 phase at 10 times IC50 after 48 hrs by flow cytometry; format: functional; summary of the method: as §2

Compound	IC50 (HEp-2) [µg/mL]	IC50 (KB) [µg/mL]	IC50 (HeLa [1]) [µg/mL]	Activity (HeLa [2]) [%]	Activity (HeLa [3]) [%]	Activity (HeLa [4]) [%]
Cc1c2ccncc2c(C)c2c1[nH]c1ccccc12 [ELLIPTECINE]	0.4 (≈ 1.62 µM)	0.4 (≈ 1.62 µM)	0.4 (≈ 1.62 µM)	–	–	–
CC(=O)O[C@H](/C=C\[C@H]1CC=CC(=O)O1)C[C@@H](OC(C)=O)[C@H](C)OC(C)=O [HYPTOLIDE]	6.2 (≈ 16.8 µM)	3.6 (≈ 9.77 µM)	2.8 (≈ 7.6 µM)	34	57	7
CC(=O)O[C@H]([C@@H](OC(C)=O)[C@H](/C=C\[C@H]1CC=CC(=O)O1)OC(C)=O)[C@H](C)OC(C)=O [SPICIGEROIDE]	9.4 (≈ 22 µM)	5.4 (≈ 12.7 µM)	15.9 (≈ 37.3 µM)	40	34	23
